An excerpt weighted towards active compounds, which were near 4.6% of everything screened.
Arr AP2 block: inhibitors of beta-arrestin/AP2 binding, primary screen, biochemical, GPCR trafficking, flow cytometry | beta-arrestin 1 C-terminal peptide binding to AP2 beta2-adaptin appendage (human) | FITC-arrestin peptide / GST-AP2 beads; AP2 beta2 appendage carries R879A mutation | inhibition, % at 10 µM | 340,000 compounds, 0.31% hits;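 active = inhibition above a set limit, near 3 SD of compounds lacking own fluorescence, cut at about 54% in these data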
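Material – AP2 appendage R879A on GSH beads · Buffer or medium – PBS with 0.05% Tween 20 and 0.1% BSA · Probe or stimulus – fluorescein-tagged arrestin peptide at 50 nM final · Incubation – compound with beads 12 min RT, then probe 1 h RT · Detection – high-throughput flow cytometry of beads, ex 488, em 535 nm · Evaluation – percent response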
ALR inh: inhibitors of human ALR sulfhydryl oxidase, primary screen, biochemical, H2O2 detection, HRP-luminol luminescence, single point; inhibition, % (concentration not given with the values); AID 485317, 2010; purified ALR, DTT oxidation; 290,000 compounds, 3.8% hits;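 active = mean replicate inhibition above about 79%, with every replicate also reaching it, limit read from the data; inconclusive = only one of the two criteria met; inactive = mean below limit and not every replicate reaching it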
Target sequence (P55789 whole entry, looked up): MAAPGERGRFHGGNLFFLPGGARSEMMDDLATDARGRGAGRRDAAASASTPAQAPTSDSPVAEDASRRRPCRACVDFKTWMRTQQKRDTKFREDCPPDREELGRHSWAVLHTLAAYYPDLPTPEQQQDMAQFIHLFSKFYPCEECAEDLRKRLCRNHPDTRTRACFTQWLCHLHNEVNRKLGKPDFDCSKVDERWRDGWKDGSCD
NLRP3 yeast inh: NALP3 inflammasome inhibitors in reconstituted yeast, primary screen, luminescence, uHTS. Yeast reconstituted NLRP3/ASC/caspase-1, beta-gal luminescence, 24 h. inhibition, % at 10 µM. 330,000 compounds, 0.39% hits. AID 2825, 2010;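 active = inhibition of 50% or more; inactive = inhibition below 50%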
NALP1 inh: NALP1 inflammasome inhibitors in reconstituted yeast, colorimetric, S. cerevisiae, triplicate retest | AID 2071, 2009 | S. cerevisiae NALP1/ASC/caspase-1 growth, X-gal OD620, 72 h | 280,000 compounds, 0.61% hits | inhibition, % at 10 µM; in the data active = inhibition mostly above about 24%, no sharp cut-off; inactive = mostly below about 32%
PolyA inhibitor: polyadenylation inhibitors in yeast reporter cells, primary screen, luminescence, S. cerevisiae. S. cerevisiae SKY197-pL101 polyadenylation reporter, beta-gal luminescence; efflux-impaired pdr1/pdr3 knockout yeast; score 100 = 6 SD above DMSO. 300,000 compounds, 0.02% hits. activity score, % at 12 µM. AID 1875, 2009;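 active = lowest replicate activity score at least 50, where 100 means six control SD above control mean; inconclusive = lowest score under 50 but half or more replicates reach 50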;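 also: yeast exposed to compound for 9 h at 30 °C; higher score means more reporter readthrough which indicates perturbed polyadenylation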
DSG3 Ab inh: inhibitors of pemphigus antibody binding to DSG3, primary screen, biochemical, bead-based, flow cytometry, scFv-GFP; DSG3-coupled beads, scFv-anti-DSG3-GFP binding; active compounds read low; binding (percent of control), % at 10 µM; 310,000 compounds, 0.48% hits;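 active = binding more than 3 SD below its plate's average and above zero; inconclusive = below that plate limit but binding exactly zero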;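 also: hits lower antibody fragment binding to DSG3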
A number is an active result; 0 = inactive; ? = inconclusive; - = not tested or not shown.

SMILES | Arr AP2 block | ALR inh | NLRP3 yeast inh | NALP1 inh | PolyA inhibitor | DSG3 Ab inh
CCN(CC)c1ccc(/C=C2\NC(=O)NC2=O)cc1 | 0 | 99 | 0 | 0 | 0 | 0
O=C(CSc1ncccc1-c1nc2ccccc2[nH]1)NCc1ccco1 | 0 | 0 | 0 | 0 | 0 | 0
Cc1cccc(-n2c(C)n[nH]c2=S)c1C | 0 | 77 | 0 | 0 | 0 | 0
C/C(=N\NC(=O)c1ccccc1C)c1cccc([N+](=O)[O-])c1 | 0 | 0 | 0 | 0 | 0 | -
O=C(NNC(=S)Nc1ccc(F)cc1)c1cccc([N+](=O)[O-])c1 | 0 | - | 0 | 0 | 0 | -
C=CCn1c(N)cc(=O)nc1SC(C)C(=O)Nc1ccc(C(=O)OCC)cc1 (configuration not stated) | 0 | 0 | 0 | 0 | 0 | 0
Cc1nc2ccccc2n1-c1ccccc1 | 0 | 0 | 0 | 0 | 0 | 0
CC(C)CN1CCN(Cc2ccc(C#CC(C)(C)O)cc2)CC1CCO (configuration not stated) | 0 | 0 | 0 | 0 | 0 | 0
CN(C)c1ccc(C2CC(=O)OC3=C2C(=O)CC(C)(C)C3)cc1 (configuration not stated) | 0 | 98.7 | 0 | 0 | 0 | 0
Cc1ccc(N2C(=O)/C(=C/c3cccnc3)SC2=S)cc1 | 0 | 0 | 0 | 0 | 0 | 88.1
CCOC(=O)C1CCN(C(=O)CN(c2ccc(OC)cc2)S(=O)(=O)c2c(C)noc2C)CC1 | 0 | 89 | 0 | 0 | 0 | 0
CC(=O)Nc1ccc(-c2csc(NNC(=O)c3ccccc3)n2)cc1 | 0 | 100 | 0 | 0 | 0 | 0
c1ccc(C2Oc3ccccc3C3CC(c4cccs4)=NN32)cc1 (configuration not stated) | 0 | 98 | 0 | 0 | 0 | 0
O=C(NCC(c1cccs1)N1CCOCC1)c1cc(S(=O)(=O)N2CCOCC2)ccc1Cl (configuration not stated) | 0 | - | - | - | - | ?
O=C1N=C(N2C=CC(=C3C=CNC=C3)C=C2)/C(=C/N=NC(=O)c2ccccc2)S1 | 0 | - | 0 | 0 | 0 | -
COc1ccc(OC)c(NC(=O)CN(c2ccc(C(C)C)cc2)S(=O)(=O)c2c(C)noc2C)c1 | 0 | 95 | 0 | 0 | 0 | 0
COc1cccc(NC(=S)Nc2cc(C(=O)O)ccc2N2CC3CC(C2)c2cccc(=O)n2C3)c1 (configuration not stated) | 0 | 0 | 0 | 0 | 0 | 0
COCCCN1CCN(C2Cc3ccccc3Sc3ccc(Cl)cc32)CC1 (configuration not stated) | 0 | 0 | 0 | 54 | 0 | 0
Cc1ccc2nc(Nc3ccc(C)c(C)c3)c3nncn3c2c1 | 0 | 0 | 0 | 0 | 0 | 0
Cc1ccc2cc3c(NC(=O)C4CCCO4)nn(CC(C)C)c3nc2c1 (configuration not stated) | 0 | 0 | 0 | 0 | 0 | 0
COc1ccc(Nc2cc(C)c3ccccc3n2)cc1 | 0 | - | 0 | 0 | 0 | 0
COc1ccc(Oc2cc(Cl)nc(N)n2)cc1 | 0 | 0 | 0 | 0 | 0 | 0
CCN(CC)S(=O)(=O)c1ccc(NC(=O)COC(=O)c2ccc(-n3nc(C)cc3C)cc2)cc1 | 0 | 0 | 0 | 0 | - | 0
Cc1nnsc1-c1nnc(SCC(=O)c2ccc(C#N)cc2)n1C1CC1 | 0 | 0 | 0 | 0 | 0 | 0
O=C(CCn1cccn1)N1CCCC(N2CCN(c3cccc(Cl)c3)CC2)C1 (configuration not stated) | 0 | 93 | 0 | 0 | 0 | 0
SMILES | Arr AP2 block | ALR inh | NLRP3 yeast inh | NALP1 inh | PolyA inhibitor | DSG3 Ab inh
COc1cc(/C=C/C(=O)OCC(=O)N2CCCCCC2)cc(OC)c1OC | - | - | - | - | - | 0
CN(C)c1ccc(NC(=O)CSc2nnc(-c3cccs3)n2Cc2ccco2)cc1 | 0 | 99 | 0 | 0 | 0 | 0
CN1CCC(n2[nH]c(-c3ccccc3)c(Cc3ccccc3)c2=O)CC1 | 0 | - | - | - | - | 0
c1ccc(Nc2ccnc(Nc3ccccc3)n2)cc1 | 0 | 96 | 0 | 0 | 0 | 0
CCOC(=O)C1CCN(Cc2c(F)cccc2Cl)CC1 | 0 | 98.1 | 0 | 0 | 0 | 0
Cc1ccccc1OCC(=O)OCC(=O)NCc1ccccc1 | 0 | 0 | 0 | - | - | 0
COc1cc(/C=N/NC(=O)CNC(=O)c2ccc3c(c2)OCCO3)ccc1O | 0 | 98.0 | 0 | 0 | 0 | 0
O=C(CSc1nc2ccccc2o1)N/N=C/c1ccc(O)c(O)c1 | 0 | 88 | 0 | - | 0 | 0
CN1CCC(N(C)C(=O)/C(C#N)=C\c2ccc(OC(F)F)cc2)CC1 | 0 | - | - | - | - | -
O=C1/C(=C\c2ccc(O)c(O)c2)N=C2CCCCCN12 | 0 | 99 | 0 | 0 | 0 | 0
Clc1ccccc1N/N=C/c1ccc2c(c1)OCO2 | 0 | 99.0 | 0 | 0 | 0 | 0
Oc1ccc(N2CCN(CC(O)c3ccccc3)CC2)cc1 (configuration not stated) | 0 | 98.8 | 0 | 0 | 0 | -
COc1ccc(OC)c(NC(=O)CSc2nnc(CNc3ccc(F)cc3)o2)c1 | 0 | 91 | 0 | 0 | 0 | 0
Cc1ccc(NS(=O)(=O)c2c(C)[nH]c(C)c2C(=O)N2CCCCC2)c(Br)c1 | 0 | 0 | 0 | 0 | 0 | 0
CC(=O)Nc1cccc(/C(C)=N/Nc2ccc(S(=O)(=O)Nc3ccccc3C(=O)O)cc2[N+](=O)[O-])c1 | 0 | - | - | - | - | 0
CC(C)N1CCN(C(=O)c2ccc(NC(=O)c3ccc(Br)o3)cc2)CC1 | 0 | - | 0 | - | - | 67.9
CCOc1cc(NC2CS(=O)(=O)CC2O)c(OCC)cc1NC(=O)c1ccccc1 (configuration not stated) | 0 | 89 | 0 | 0 | 0 | 0
O=C(O)CN1C(=O)/C(=C\c2cc(Br)ccc2OCc2ccc(Cl)cc2)SC1=S | 0 | 98 | - | 0 | 0 | 0
O=C1CC(C(=O)Nc2ccc(F)cc2)n2cnnc2N1 (configuration not stated) | 0 | 0 | 0 | 0 | 0 | 2.4
Cc1n[nH]c(=S)n1-c1cccc(Cl)c1 | 0 | 94 | 0 | 0 | 0 | 0
O=C(O)Cn1c(SCc2cccc3ccccc23)nc2ccccc21 | 0 | 98 | 0 | 0 | 0 | 0
CC(=O)c1c(C)[nH]c(C(=O)NCCc2ccccc2)c1C | 0 | 100 | 0 | 0 | 0 | 0
CCC(C)NS(=O)(=O)c1ccc(S(=O)(=O)N(CC(=O)Nc2ccccc2)Cc2ccco2)cc1 (configuration not stated) | 0 | 0 | 0 | 42 | 0 | 0
Cc1cn(CC(=O)NCC(c2ccccc2)c2ccccc2)c(=O)[nH]c1=O | 0 | - | - | - | - | 0
Nc1cc2c3ccccc3ccc2c2ccccc12 | 0 | - | - | - | - | 0
SMILES | Arr AP2 block | ALR inh | NLRP3 yeast inh | NALP1 inh | PolyA inhibitor | DSG3 Ab inh
Cc1nc(-c2cccc(N)c2)cs1 | 0 | 99 | 0 | 0 | 0 | 0
Cc1ccc(SCC(=O)NNC(=O)CCS(=O)(=O)c2ccccc2)cc1 | 0 | 0 | 0 | - | - | 0
Nc1nc(SCc2ccc(F)cc2)ns1 | 0 | 98 | 0 | 0 | 0 | 0
O=C(c1cc(C2CC2)on1)N1CCN(c2ccccc2)CC1 | 0 | 86 | 0 | 0 | 0 | 0
CN1CCN(c2ccc(S(=O)(=O)N3CCOCC3)cc2NC(=O)COc2ccc(C#N)cc2)CC1 | 0 | - | - | - | - | 0
O=C(O)c1ccc(/C=N/NC(=O)c2ccc3c(c2)OCCO3)cc1 | 0 | 0 | 0 | 0 | 0 | 0

Compound activity from PubChem.
